# ChEMBL document CHEMBL2321753, “Synthesis and biological evaluation of radioiodinated quinacrine-based derivatives for SPECT imaging of Aβ plaques” (Eur J Med Chem, 2013)
# Calls of active or inactive are those of the source. The calls are words filed in the database; no cut-off is given here.
# Tests used:
# Mus musculus [1] = species: Mus musculus; assay: Binding affinity to amyloid beta plaques in Tg2576 transgenic mouse brain at 100 uM after 3 to 10 hrs using Thioflavin S staining by fluorescence microscopy; assay type: tissue-based
# Method in brief: (§1)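 Brains of female Tg2576 mice (32 months) or wild-type controls (30 months) removed after decapitation and frozen in powdered dry ice. 10 µm sections incubated with compound (100 µM) for 3–10 h, then washed twice for 5 min in 50% EtOH or 50% DMSO. Fluorescence imaged with a GFP filter set (ex 470 nm, em >535 nm). Adjacent sections stained with thioflavin S to confirm plaques.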
# [2] = molecular target: T1, Amyloid-beta precursor protein (Homo sapiens, UniProt P05067); assay: Displacement of [125I]IMPY from amyloid beta (1 to 42) (unknown origin) after 3 hrs by gamma counting
# Method in brief: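 Filtered through GF/B filters and bound radioactivity gamma-counted. IC50 from displacement curves of three independent experiments; Ki calculated with the Cheng–Prusoff equation.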
# Mus musculus [3] = species: Mus musculus; assay: Binding affinity to amyloid beta plaques in wild type mouse brain at 100 uM after 3 to 10 hrs using Thioflavin S staining by fluorescence microscopy; assay type: tissue-based; method in brief: as §1
# Liver [4] = assay: Biodistribution in ddY mouse liver at 0.1 to 0.4 uCi, iv after 2 mins by gamma counting; assay type: ADME, organism-based; conditions: in vivo
# Method in brief: (§2)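 [125I]ligand (0.1–0.4 µCi) in 100 µL PBS (pH 7.4) containing 30 µL DMSO, injected into the tail vein of ddY mice (5 weeks, 22–25 g). Mice sacrificed at 2, 10, 30 and 60 min. Organs removed, weighed and gamma-counted. Values are % injected dose per gram, except stomach as % dose per organ. Mean (SD) of 3–6 mice per time point.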
# Spleen [5] = assay: Biodistribution in ddY mouse spleen at 0.1 to 0.4 uCi, iv after 10 mins by gamma counting; assay type: ADME, organism-based; conditions: in vivo; method in brief: as §2
# Spleen [6] = assay: Biodistribution in ddY mouse spleen at 0.1 to 0.4 uCi, iv after 2 mins by gamma counting; assay type: ADME, organism-based; conditions: in vivo; method in brief: as §2
# Spleen [7] = assay: Biodistribution in ddY mouse spleen at 0.1 to 0.4 uCi, iv after 30 mins by gamma counting; assay type: ADME, organism-based; conditions: in vivo, 0.5 h; method in brief: as §2
# Intestine [8] = assay: Biodistribution in ddY mouse intestine at 0.1 to 0.4 uCi, iv after 2 mins by gamma counting; assay type: ADME, organism-based; conditions: in vivo; method in brief: as §2
# Stomach [9] = assay: Biodistribution in ddY mouse stomach assessed per organ at 0.1 to 0.4 uCi, iv after 2 mins by gamma counting; assay type: ADME, organism-based; conditions: in vivo; method in brief: as §2
# Liver [10] = assay: Biodistribution in ddY mouse liver at 0.1 to 0.4 uCi, iv after 60 mins by gamma counting; assay type: ADME, organism-based; conditions: in vivo, 1 h; method in brief: as §2
# Liver [11] = assay: Biodistribution in ddY mouse liver at 0.1 to 0.4 uCi, iv after 30 mins by gamma counting; assay type: ADME, organism-based; conditions: in vivo, 0.5 h; method in brief: as §2
# Lung [12] = assay: Biodistribution in ddY mouse lung at 0.1 to 0.4 uCi, iv after 30 mins by gamma counting; assay type: ADME, organism-based; conditions: in vivo, 0.5 h; method in brief: as §2
# Brain [13] = assay: Biodistribution in ddY mouse brain at 0.1 to 0.4 uCi, iv after 2 mins by gamma counting; assay type: ADME, organism-based; conditions: in vivo; method in brief: as §2
# Lung [14] = assay: Biodistribution in ddY mouse lung at 0.1 to 0.4 uCi, iv after 2 mins by gamma counting; assay type: ADME, organism-based; conditions: in vivo; method in brief: as §2
# Pancreas [15] = assay: Biodistribution in ddY mouse pancreas at 0.1 to 0.4 uCi, iv after 30 mins by gamma counting; assay type: ADME, organism-based; conditions: in vivo, 0.5 h; method in brief: as §2
# Stomach [16] = assay: Biodistribution in ddY mouse stomach assessed per organ at 0.1 to 0.4 uCi, iv after 60 mins by gamma counting; assay type: ADME, organism-based; conditions: in vivo, 1 h; method in brief: as §2
# Heart [17] = assay: Biodistribution in ddY mouse heart at 0.1 to 0.4 uCi, iv after 60 mins by gamma counting; assay type: ADME, organism-based; conditions: in vivo, 1 h; method in brief: as §2
# Blood [18] = assay: Biodistribution in ddY mouse blood at 0.1 to 0.4 uCi, iv after 10 mins by gamma counting; assay type: ADME, organism-based; conditions: in vivo; method in brief: as §2
# Kidney [19] = assay: Biodistribution in ddY mouse kidney at 0.1 to 0.4 uCi, iv after 30 mins by gamma counting; assay type: ADME, organism-based; conditions: in vivo, 0.5 h; method in brief: as §2
# Brain [20] = assay: Biodistribution in ddY mouse brain at 0.1 to 0.4 uCi, iv after 60 mins by gamma counting; assay type: ADME, organism-based; conditions: in vivo, 1 h; method in brief: as §2
# [21] = n-octanol-sodium phosphate buffer partition co-efficient, log D of the compound at pH 7.4 by shake flask method; assay type: physicochemical
# Method in brief: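 Shake-flask partition between n-octanol and sodium phosphate buffer, pH 7.4, shaken 10 min at room temperature, then centrifuged. Weighed 0.5 mL samples of each layer counted. log D from the ratio of cpm per gram of octanol to cpm per gram of buffer; n = 3.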
# Kidney [22] = assay: Biodistribution in ddY mouse kidney at 0.1 to 0.4 uCi, iv after 60 mins by gamma counting; assay type: ADME, organism-based; conditions: in vivo, 1 h; method in brief: as §2
# Intestine [23] = assay: Biodistribution in ddY mouse intestine at 0.1 to 0.4 uCi, iv after 60 mins by gamma counting; assay type: ADME, organism-based; conditions: in vivo, 1 h; method in brief: as §2
# Brain [24] = assay: Biodistribution in ddY mouse brain at 0.1 to 0.4 uCi, iv after 30 mins by gamma counting; assay type: ADME, organism-based; conditions: in vivo, 0.5 h; method in brief: as §2
# Lung [25] = assay: Biodistribution in ddY mouse lung at 0.1 to 0.4 uCi, iv after 60 mins by gamma counting; assay type: ADME, organism-based; conditions: in vivo, 1 h; method in brief: as §2
# Intestine [26] = assay: Biodistribution in ddY mouse intestine at 0.1 to 0.4 uCi, iv after 30 mins by gamma counting; assay type: ADME, organism-based; conditions: in vivo, 0.5 h; method in brief: as §2
# Heart [27] = assay: Biodistribution in ddY mouse heart at 0.1 to 0.4 uCi, iv after 10 mins by gamma counting; assay type: ADME, organism-based; conditions: in vivo; method in brief: as §2
# Kidney [28] = assay: Biodistribution in ddY mouse kidney at 0.1 to 0.4 uCi, iv after 10 mins by gamma counting; assay type: ADME, organism-based; conditions: in vivo; method in brief: as §2
# Liver [29] = assay: Biodistribution in ddY mouse liver at 0.1 to 0.4 uCi, iv after 10 mins by gamma counting; assay type: ADME, organism-based; conditions: in vivo; method in brief: as §2
# Kidney [30] = assay: Biodistribution in ddY mouse kidney at 0.1 to 0.4 uCi, iv after 2 mins by gamma counting; assay type: ADME, organism-based; conditions: in vivo; method in brief: as §2
# [31] = molecular target: T1, Amyloid-beta precursor protein; assay: Binding affinity to amyloid beta aggregate (unknown origin) by centrifugation method
# Method in brief: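 Aβ(1-42) aggregated at 0.25 mg/mL in pH 7.4 buffer (10 mM sodium phosphate, 1 mM EDTA), 37 °C for 42 h with shaking. [125I]ligand at 4–500 nM final (set with unlabelled compound) in 10% EtOH incubated with aggregates 2 h at room temperature. Centrifuged 16,000 rpm, 10 min; supernatant gamma-counted for bound/free ratio. Nonspecific binding with 10 µM unlabelled ligand. Kd and Bmax from Scatchard analysis.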
# Blood [32] = assay: Biodistribution in ddY mouse blood at 0.1 to 0.4 uCi, iv after 30 mins by gamma counting; assay type: ADME, organism-based; conditions: in vivo, 0.5 h; method in brief: as §2
# Pancreas [33] = assay: Biodistribution in ddY mouse pancreas at 0.1 to 0.4 uCi, iv after 2 mins by gamma counting; assay type: ADME, organism-based; conditions: in vivo; method in brief: as §2
# Blood [34] = assay: Biodistribution in ddY mouse blood at 0.1 to 0.4 uCi, iv after 2 mins by gamma counting; assay type: ADME, organism-based; conditions: in vivo; method in brief: as §2
# Spleen [35] = assay: Biodistribution in ddY mouse spleen at 0.1 to 0.4 uCi, iv after 60 mins by gamma counting; assay type: ADME, organism-based; conditions: in vivo, 1 h; method in brief: as §2
# Pancreas [36] = assay: Biodistribution in ddY mouse pancreas at 0.1 to 0.4 uCi, iv after 60 mins by gamma counting; assay type: ADME, organism-based; conditions: in vivo, 1 h; method in brief: as §2
# Intestine [37] = assay: Biodistribution in ddY mouse intestine at 0.1 to 0.4 uCi, iv after 10 mins by gamma counting; assay type: ADME, organism-based; conditions: in vivo; method in brief: as §2
# Lung [38] = assay: Biodistribution in ddY mouse lung at 0.1 to 0.4 uCi, iv after 10 mins by gamma counting; assay type: ADME, organism-based; conditions: in vivo; method in brief: as §2
# Stomach [39] = assay: Biodistribution in ddY mouse stomach assessed per organ at 0.1 to 0.4 uCi, iv after 10 mins by gamma counting; assay type: ADME, organism-based; conditions: in vivo; method in brief: as §2
# Heart [40] = assay: Biodistribution in ddY mouse heart at 0.1 to 0.4 uCi, iv after 2 mins by gamma counting; assay type: ADME, organism-based; conditions: in vivo; method in brief: as §2
# Stomach [41] = assay: Biodistribution in ddY mouse stomach assessed per organ at 0.1 to 0.4 uCi, iv after 30 mins by gamma counting; assay type: ADME, organism-based; conditions: in vivo, 0.5 h; method in brief: as §2
# Blood [42] = assay: Biodistribution in ddY mouse blood at 0.1 to 0.4 uCi, iv after 60 mins by gamma counting; assay type: ADME, organism-based; conditions: in vivo, 1 h; method in brief: as §2
# Pancreas [43] = assay: Biodistribution in ddY mouse pancreas at 0.1 to 0.4 uCi, iv after 10 mins by gamma counting; assay type: ADME, organism-based; conditions: in vivo; method in brief: as §2
# Brain [44] = assay: Biodistribution in ddY mouse brain at 0.1 to 0.4 uCi, iv after 10 mins by gamma counting; assay type: ADME, organism-based; conditions: in vivo; method in brief: as §2
# Heart [45] = assay: Biodistribution in ddY mouse heart at 0.1 to 0.4 uCi, iv after 30 mins by gamma counting; assay type: ADME, organism-based; conditions: in vivo, 0.5 h; method in brief: as §2
# T1 sequence (P05067 whole entry): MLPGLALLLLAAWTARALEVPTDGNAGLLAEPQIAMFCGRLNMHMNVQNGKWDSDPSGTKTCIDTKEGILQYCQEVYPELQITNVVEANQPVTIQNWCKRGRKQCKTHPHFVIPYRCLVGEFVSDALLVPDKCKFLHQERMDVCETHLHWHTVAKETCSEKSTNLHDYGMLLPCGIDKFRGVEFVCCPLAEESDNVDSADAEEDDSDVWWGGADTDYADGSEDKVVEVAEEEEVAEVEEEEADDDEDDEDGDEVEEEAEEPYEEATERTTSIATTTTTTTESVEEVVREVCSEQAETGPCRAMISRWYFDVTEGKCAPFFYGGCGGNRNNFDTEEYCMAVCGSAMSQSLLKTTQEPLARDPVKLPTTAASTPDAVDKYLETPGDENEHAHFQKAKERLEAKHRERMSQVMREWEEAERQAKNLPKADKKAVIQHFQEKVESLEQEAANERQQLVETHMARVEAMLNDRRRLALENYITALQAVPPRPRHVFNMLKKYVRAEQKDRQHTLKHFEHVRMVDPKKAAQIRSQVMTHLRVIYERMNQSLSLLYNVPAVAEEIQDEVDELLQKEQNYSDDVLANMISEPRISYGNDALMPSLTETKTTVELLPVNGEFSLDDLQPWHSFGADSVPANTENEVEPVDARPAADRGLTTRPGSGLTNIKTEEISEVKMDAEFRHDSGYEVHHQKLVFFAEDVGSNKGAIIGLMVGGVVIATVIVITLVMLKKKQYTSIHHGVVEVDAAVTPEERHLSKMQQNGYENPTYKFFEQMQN
compound,measurement,setting,value
CCN(CC)CCCC(C)Nc1c2ccc(I)cc2nc2ccc(OC)cc12 (stereo not given),Activity,Mus musculus [1],Active
same,Ki,[2],353 nM
same,Activity,Mus musculus [3],inactive
CCN(CC)CCCC(C)Nc1c2ccc([125I])cc2nc2ccc(OC)cc12 (stereo not given),Drug uptake,Liver [4],8.15 % ID/g
same,Drug uptake,Spleen [5],9.38 % ID/g
same,Drug uptake,Spleen [6],6.14 % ID/g
same,Drug uptake,Spleen [7],10.88 % ID/g
same,Drug uptake,Intestine [8],1.89 % ID/g
same,Drug uptake,Stomach [9],1.18 %ID
same,Drug uptake,Liver [10],11.61 % ID/g
same,Drug uptake,Liver [11],11.02 % ID/g
same,Drug uptake,Lung [12],35.64 % ID/g
same,Drug uptake,Brain [13],0.32 % ID/g
same,Drug uptake,Lung [14],73.08 % ID/g
same,Drug uptake,Pancreas [15],7.67 % ID/g
same,Drug uptake,Stomach [16],1.24 %ID
same,Drug uptake,Heart [17],3.96 % ID/g
same,Drug uptake,Blood [18],1.85 % ID/g
same,Drug uptake,Kidney [19],13.93 % ID/g
same,Drug uptake,Brain [20],0.28 % ID/g
same,logD,[21],1.11
same,Drug uptake,Kidney [22],12.19 % ID/g
same,Drug uptake,Intestine [23],5.59 % ID/g
same,Drug uptake,Brain [24],0.24 % ID/g
same,Drug uptake,Lung [25],25.58 % ID/g
same,Drug uptake,Intestine [26],4.4 % ID/g
same,Drug uptake,Heart [27],13.09 % ID/g
same,Drug uptake,Kidney [28],13.58 % ID/g
same,Drug uptake,Liver [29],9.7 % ID/g
same,Drug uptake,Kidney [30],10.23 % ID/g
same,Kd,[31],48.4 nM
same,Drug uptake,Blood [32],0.73 % ID/g
same,Drug uptake,Pancreas [33],4.76 % ID/g
same,Drug uptake,Blood [34],4.21 % ID/g
same,Drug uptake,Spleen [35],11.17 % ID/g
same,Drug uptake,Pancreas [36],6.32 % ID/g
same,Drug uptake,Intestine [37],2.55 % ID/g
same,Drug uptake,Lung [38],59.55 % ID/g
same,Drug uptake,Stomach [39],1.33 %ID
same,Drug uptake,Heart [40],15.53 % ID/g
same,Drug uptake,Stomach [41],1.48 %ID
same,Drug uptake,Blood [42],0.52 % ID/g
same,Drug uptake,Pancreas [43],5.85 % ID/g
same,Drug uptake,Brain [44],0.33 % ID/g
same,Drug uptake,Heart [45],7 % ID/g
